Laboratory results taken from ChEMBL document CHEMBL1142636 (2000).

Key:
SW-620 = assay: Growth inhibition of human SW620 cells; assay type: functional
Outline: (§1)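 Tested at the NCI in its human disease-oriented in vitro screen of 60 tumour cell lines, following the Monks et al. methods. Activity is expressed as GI50, given as log molar values.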

MDA-N = assay: Growth inhibition of human MDA-N cells; assay type: functional; settings: read-out: pLC50 (the source's name) (converted)
[1] = Growth inhibition of human MCF7/ADR-RES cells; assay type: functional; settings: NCI/ADR-RES, read-out: pLC50 (the source's name) (converted)
BT-549 = assay: Growth inhibition of human BT549 cells; assay type: functional
LOX IMVI = assay: Growth inhibition of human LOX IMVI cells; assay type: functional; settings: read-out: pLC50 (the source's name) (converted)
K562 = assay: Growth inhibition of human K562 cells; assay type: functional
[2] = Growth inhibition of human OVACR5 cells; assay type: functional; settings: read-out: pLC50 (the source's name) (converted)
HOP-62 = assay: Growth inhibition of human HOP62 cells; assay type: functional
NCI-H226 = assay: Growth inhibition of human NCI-H226 cells; assay type: functional
T47D = assay: Growth inhibition of human T47D cells; assay type: functional; outline: as §1
MCF7 = assay: Growth inhibition of human MCF7 cells; assay type: functional; settings: read-out: pLC50 (the source's name) (converted)
MOLT-4 = assay: Growth inhibition of human MOLT4 cells; assay type: functional
SK-MEL-28 = assay: Growth inhibition of human SK-MEL-28 cells; assay type: functional; settings: read-out: pLC50 (the source's name) (converted); outline: as §1
SF-539 = assay: Growth inhibition of human SF539 cells; assay type: functional; settings: read-out: pLC50 (the source's name) (converted); outline: as §1
HCT-116 = assay: Growth inhibition of human HCT116 cells; assay type: functional; settings: read-out: pLC50 (the source's name) (converted)
SF-268 = assay: Growth inhibition of human SF268 cells; assay type: functional; outline: as §1
CCRF-CEM = assay: Growth inhibition of human CCRF-CEM cells; assay type: functional
SNB-19 = assay: Growth inhibition of human SNB19 cells; assay type: functional; settings: read-out: pLC50 (the source's name) (converted); outline: as §1
Malme-3M = assay: Growth inhibition of human MALME-3M cells; assay type: functional; settings: read-out: pLC50 (the source's name) (converted)
A549 = assay: Growth inhibition of human A549 cells; assay type: functional
UO-31 = assay: Growth inhibition of human UO31 cells; assay type: functional; settings: read-out: pLC50 (the source's name) (converted); outline: as §1
M14 = assay: Growth inhibition of human M14 cells; assay type: functional; settings: read-out: pLC50 (the source's name) (converted)
U-251 = assay: Growth inhibition of human U251 cells; assay type: functional; settings: read-out: pLC50 (the source's name) (converted); outline: as §1
UACC-257 = assay: Growth inhibition of human UACC257 cells; assay type: functional; settings: read-out: pLC50 (the source's name) (converted); outline: as §1
KM-20L2 = assay: Growth inhibition of human KM20L2 cells; assay type: functional; settings: read-out: pLC50 (the source's name) (converted)
EKVX = assay: Growth inhibition of human EKVX cells; assay type: functional; settings: read-out: pLC50 (the source's name) (converted)
[3] = Growth inhibition of human LXFL529 cells; assay type: functional; settings: LXFL 529
MDA-MB-435 = assay: Growth inhibition of human MDA-MB-435 cells; assay type: functional
786-0 = assay: Growth inhibition of human 786-0 cells; assay type: functional; settings: read-out: pLC50 (the source's name) (converted)
[4] = Growth inhibition of human HL60(TB) cells; assay type: functional, HL-60(TB); settings: HL-60, read-out: pLC50 (the source's name) (converted)
[5] = Growth inhibition of human DMS144 cells; assay type: functional
SN12C = assay: Growth inhibition of human SN12C cells; assay type: functional; settings: read-out: pLC50 (the source's name) (converted); outline: as §1
SK-OV-3 = assay: Growth inhibition of human SK-OV-3 cells; assay type: functional; settings: read-out: pLC50 (the source's name) (converted); outline: as §1
UACC-62 = assay: Growth inhibition of human UACC62 cells; assay type: functional; settings: read-out: pLC50 (the source's name) (converted); outline: as §1
NCI-H23 = assay: Growth inhibition of human NCI-H23 cells; assay type: functional
[6] = Growth inhibition of human […] cells; assay type: functional; settings: read-out: pLC50 (the source's name) (converted)
CAKI-1 = assay: Growth inhibition of human CAKI1 cells; assay type: functional; settings: read-out: pLC50 (the source's name) (converted)
DU-145 = assay: Growth inhibition of human DU145 cells; assay type: functional; settings: read-out: pLC50 (the source's name) (converted)
[7] = Growth inhibition of human OVACR8 cells; assay type: functional; settings: read-out: pLC50 (the source's name) (converted)
SK-MEL-5 = assay: Growth inhibition of human SK-MEL-5 cells; assay type: functional; settings: read-out: pLC50 (the source's name) (converted); outline: as §1
MDA-MB-231 = assay: Growth inhibition of human MDA-MB-231 cells; assay type: functional; settings: read-out: pLC50 (the source's name) (converted)
SF-295 = assay: Growth inhibition of human SF295 cells; assay type: functional; settings: read-out: pLC50 (the source's name) (converted); outline: as §1
[8] = Growth inhibition of human RPMI8266 cells; assay type: functional; settings: read-out: pLC50 (the source's name) (converted)
HOP-18 = assay: Growth inhibition of human HOP18 cells; assay type: functional; settings: read-out: pLC50 (the source's name) (converted)
A498 = assay: Growth inhibition of human A498 cells; assay type: functional; settings: read-out: pLC50 (the source's name) (converted)
COLO 205 = assay: Growth inhibition of human COLO205 cells; assay type: functional
KM12 = assay: Growth inhibition of human KM12 cells; assay type: functional; settings: read-out: pLC50 (the source's name) (converted)
XF498 = assay: Growth inhibition of human XF498 cells; assay type: functional; settings: read-out: pLC50 (the source's name) (converted); outline: as §1
DMS-273 = assay: Growth inhibition of human DMS273 cells; assay type: functional
DLD-1 = assay: Growth inhibition of human DLD1 cells; assay type: functional
PC-3 = assay: Growth inhibition of human PC3 cells; assay type: functional; settings: read-out: pLC50 (the source's name) (converted)
SK-MEL-2 = assay: Growth inhibition of human SK-MEL-2 cells; assay type: functional; settings: read-out: pLC50 (the source's name) (converted); outline: as §1
NCI-H322M = assay: Growth inhibition of human NCI-H322M cells; assay type: functional
[9] = Growth inhibition of human OVACR4 cells; assay type: functional; settings: read-out: pLC50 (the source's name) (converted)
ACHN = assay: Growth inhibition of human ACHN cells; assay type: functional; settings: read-out: pLC50 (the source's name) (converted)
M19-MEL = assay: Growth inhibition of human M19-MEL cells; assay type: functional; settings: read-out: pLC50 (the source's name) (converted)
RXF 393 = assay: Growth inhibition of human […] cells; assay type: functional; settings: read-out: pLC50 (the source's name) (converted)
TK-10 = assay: Growth inhibition of human TK10 cells; assay type: functional; settings: read-out: pLC50 (the source's name) (converted); outline: as §1
SNB-75 = assay: Growth inhibition of human SNB75 cells; assay type: functional; settings: read-out: pLC50 (the source's name) (converted); outline: as §1
HCT-15 = assay: Growth inhibition of human HCT15 cells; assay type: functional; settings: read-out: pLC50 (the source's name) (converted)
HT-29 = assay: Growth inhibition of human HT29 cells; assay type: functional
NCI-H522 = assay: Growth inhibition of human NCI-H522 cells; assay type: functional; settings: read-out: pLC50 (the source's name) (converted)
SR = assay: Growth inhibition of human SR cells; assay type: functional; outline: as §1
HCC 2998 = assay: Growth inhibition of human HCC2998 cells; assay type: functional
Hs-578T = assay: Growth inhibition of human HS578T cells; assay type: functional; settings: read-out: pLC50 (the source's name) (converted)
HOP-92 = assay: Growth inhibition of human HOP92 cells; assay type: functional; settings: read-out: pLC50 (the source's name) (converted)
NCI-H460 = assay: Growth inhibition of human NCI-H460 cells; assay type: functional
IGROV-1 = assay: Growth inhibition of human IGROV1 cells; assay type: functional; settings: read-out: pLC50 (the source's name) (converted)

C=C(C)C1CC2(C)CC1c1c(c(C)cc3c1[nH]c1ccccc13)O2 (stereo not drawn)
> 25.1 µM: LC50 (SW-620) | CC50 (MDA-N) | CC50 [1] | LC50 (BT-549) | CC50 (LOX IMVI) | LC50 (K562) | CC50 [2] | LC50 (HOP-62) | LC50 (NCI-H226) | LC50 (T47D) | CC50 (MCF7) | LC50 (MOLT-4) | CC50 (SK-MEL-28) | CC50 (SF-539) | CC50 (HCT-116) | LC50 (SF-268) | LC50 (CCRF-CEM) | CC50 (SNB-19) | CC50 (Malme-3M) | LC50 (A549) | CC50 (UO-31) | CC50 (M14) | CC50 (U-251) | CC50 (UACC-257) | CC50 (KM-20L2) | CC50 (EKVX) | LC50 [3] | LC50 (MDA-MB-435) | CC50 (786-0) | CC50 [4] | LC50 [5] | CC50 (SN12C) | CC50 (SK-OV-3) | CC50 (UACC-62) | LC50 (NCI-H23) | CC50 [6] | CC50 (CAKI-1) | CC50 (DU-145) | CC50 [7] | CC50 (SK-MEL-5) | CC50 (MDA-MB-231) | CC50 (SF-295) | CC50 [8] | CC50 (HOP-18) | CC50 (A498) | LC50 (COLO 205) | CC50 (KM12) | CC50 (XF498) | LC50 (DMS-273) | LC50 (DLD-1) | CC50 (PC-3) | CC50 (SK-MEL-2) | LC50 (NCI-H322M) | CC50 [9] | CC50 (ACHN) | CC50 (M19-MEL) | CC50 (RXF 393) | CC50 (TK-10) | CC50 (SNB-75) | CC50 (HCT-15) | LC50 (HT-29) | CC50 (NCI-H522) | LC50 (SR) | LC50 (HCC 2998) | CC50 (Hs-578T) | CC50 (HOP-92) | LC50 (NCI-H460) | CC50 (IGROV-1)
